# Test results from ChEMBL document CHEMBL4627266, “Design and biological evaluation of a novel type of potential multi-targeting antimicrobial sulfanilamide hybrids in combination of pyrimidine and azoles” (Bioorg Med Chem Lett, 2020).
# Tested on: Enterococcus faecalis
# Experiment: Antibacterial activity against Enterococcus faecalis by two fold serial microbroth dilution method
# Assay type: functional
# In short: (§1)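 Two-fold serial dilution in microdilution plates (micro broth dilution) following CLSI. Panel includes clinical drug-resistant isolates and ATCC reference strains. Clinical drugs were run as positive controls.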
row,Compound,MIC [µg/mL]
1,Cc1ncc([N+](=O)[O-])n1-c1ccnc(NS(=O)(=O)c2ccc(N)cc2)n1,128
2,Cc1cc2ncn(-c3ccnc(NS(=O)(=O)c4ccc(N)cc4)n3)c2cc1C,256
3,Nc1ccc(S(=O)(=O)Nc2nccc(-n3cnc4ccccc43)n2)cc1,256
4,CCc1nccn1-c1ccnc(NS(=O)(=O)c2ccc(N)cc2)n1,64

# Tested on: Staphylococcus aureus
# Experiment: Antibacterial activity against Staphylococcus aureus ATCC 25923 by two fold serial microbroth dilution method
# Assay type: functional
# In short: as §1
row,Compound,MIC [µg/mL]
1,Cc1ncc([N+](=O)[O-])n1-c1ccnc(NS(=O)(=O)c2ccc(N)cc2)n1,128
2,Cc1cc2ncn(-c3ccnc(NS(=O)(=O)c4ccc(N)cc4)n3)c2cc1C,256
3,Nc1ccc(S(=O)(=O)Nc2nccc(-n3cnc4ccccc43)n2)cc1,512
4,CCc1nccn1-c1ccnc(NS(=O)(=O)c2ccc(N)cc2)n1,128

# Tested on: Pseudomonas aeruginosa
# Experiment: Antibacterial activity against Pseudomonas aeruginosa by two fold serial microbroth dilution method
# Assay type: functional
# In short: as §1
row,Compound,MIC [µg/mL]
1,Cc1ncc([N+](=O)[O-])n1-c1ccnc(NS(=O)(=O)c2ccc(N)cc2)n1,256
2,Cc1cc2ncn(-c3ccnc(NS(=O)(=O)c4ccc(N)cc4)n3)c2cc1C,256
3,Nc1ccc(S(=O)(=O)Nc2nccc(-n3cnc4ccccc43)n2)cc1,512
4,CCc1nccn1-c1ccnc(NS(=O)(=O)c2ccc(N)cc2)n1,128

# Tested on: Klebsiella pneumoniae
# Experiment: Antibacterial activity against Klebsiella pneumoniae by two fold serial microbroth dilution method
# Assay type: functional
# In short: as §1
row,Compound,MIC [µg/mL]
1,Cc1ncc([N+](=O)[O-])n1-c1ccnc(NS(=O)(=O)c2ccc(N)cc2)n1,64
2,Cc1cc2ncn(-c3ccnc(NS(=O)(=O)c4ccc(N)cc4)n3)c2cc1C,256
3,Nc1ccc(S(=O)(=O)Nc2nccc(-n3cnc4ccccc43)n2)cc1,256
4,CCc1nccn1-c1ccnc(NS(=O)(=O)c2ccc(N)cc2)n1,64

# Tested on: Escherichia coli
# Experiment: Antibacterial activity against Escherichia coli by two fold serial microbroth dilution method
# Assay type: functional
# In short: as §1
row,Compound,MIC [µg/mL]
1,Cc1ncc([N+](=O)[O-])n1-c1ccnc(NS(=O)(=O)c2ccc(N)cc2)n1,128
2,Cc1cc2ncn(-c3ccnc(NS(=O)(=O)c4ccc(N)cc4)n3)c2cc1C,256
3,Nc1ccc(S(=O)(=O)Nc2nccc(-n3cnc4ccccc43)n2)cc1,128
4,CCc1nccn1-c1ccnc(NS(=O)(=O)c2ccc(N)cc2)n1,128

# Tested on: Staphylococcus aureus
# Experiment: Antibacterial activity against Staphylococcus aureus by two fold serial microbroth dilution method
# Assay type: functional
# In short: as §1
row,Compound,MIC [µg/mL]
1,Cc1ncc([N+](=O)[O-])n1-c1ccnc(NS(=O)(=O)c2ccc(N)cc2)n1,128
2,Cc1cc2ncn(-c3ccnc(NS(=O)(=O)c4ccc(N)cc4)n3)c2cc1C,256
3,Nc1ccc(S(=O)(=O)Nc2nccc(-n3cnc4ccccc43)n2)cc1,256
4,CCc1nccn1-c1ccnc(NS(=O)(=O)c2ccc(N)cc2)n1,128

# Tested on: Escherichia coli
# Experiment: Antibacterial activity against Escherichia coli ATCC 25922 by two fold serial microbroth dilution method
# Assay type: functional
# In short: as §1
row,Compound,MIC [µg/mL]
1,Cc1ncc([N+](=O)[O-])n1-c1ccnc(NS(=O)(=O)c2ccc(N)cc2)n1,256
2,Cc1cc2ncn(-c3ccnc(NS(=O)(=O)c4ccc(N)cc4)n3)c2cc1C,512
3,Nc1ccc(S(=O)(=O)Nc2nccc(-n3cnc4ccccc43)n2)cc1,256
4,CCc1nccn1-c1ccnc(NS(=O)(=O)c2ccc(N)cc2)n1,512

# Tested on: Staphylococcus aureus
# Experiment: Antibacterial activity against methicillin-resistant Staphylococcus aureus by two fold serial microbroth dilution method
# Assay type: functional
# In short: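 Two-fold serial microbroth dilution in microdilution plates, run per CLSI, with clinical antibacterial drugs as positive controls. The MRSA strain was a drug-resistant clinical isolate from infected patients. MIC (μg/mL) was read as the lowest concentration giving complete inhibition of visible bacterial growth.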
row,Compound,MIC [µg/mL]
1,Cc1ncc([N+](=O)[O-])n1-c1ccnc(NS(=O)(=O)c2ccc(N)cc2)n1,64
2,Cc1cc2ncn(-c3ccnc(NS(=O)(=O)c4ccc(N)cc4)n3)c2cc1C,64
3,Nc1ccc(S(=O)(=O)Nc2nccc(-n3cnc4ccccc43)n2)cc1,8
4,CCc1nccn1-c1ccnc(NS(=O)(=O)c2ccc(N)cc2)n1,128

# Tested on: Pseudomonas aeruginosa
# Experiment: Antibacterial activity against Pseudomonas aeruginosa ATCC 27853 by two fold serial microbroth dilution method
# Assay type: functional
# In short: as §1
row,Compound,MIC [µg/mL]
1,Cc1ncc([N+](=O)[O-])n1-c1ccnc(NS(=O)(=O)c2ccc(N)cc2)n1,128
2,Cc1cc2ncn(-c3ccnc(NS(=O)(=O)c4ccc(N)cc4)n3)c2cc1C,128
3,Nc1ccc(S(=O)(=O)Nc2nccc(-n3cnc4ccccc43)n2)cc1,256
4,CCc1nccn1-c1ccnc(NS(=O)(=O)c2ccc(N)cc2)n1,128

# Tested on: Staphylococcus aureus
# Experiment: Antibacterial activity against Staphylococcus aureus ATCC 29213 by two fold serial microbroth dilution method
# Assay type: functional
# In short: as §1
row,Compound,MIC [µg/mL]
1,Cc1ncc([N+](=O)[O-])n1-c1ccnc(NS(=O)(=O)c2ccc(N)cc2)n1,128
2,Cc1cc2ncn(-c3ccnc(NS(=O)(=O)c4ccc(N)cc4)n3)c2cc1C,128
3,Nc1ccc(S(=O)(=O)Nc2nccc(-n3cnc4ccccc43)n2)cc1,256
4,CCc1nccn1-c1ccnc(NS(=O)(=O)c2ccc(N)cc2)n1,64

# Tested on: Acinetobacter baumannii
# Experiment: Antibacterial activity against Acinetobacter baumannii by two fold serial microbroth dilution method
# Assay type: functional
# In short: as §1
row,Compound,MIC [µg/mL]
1,Cc1ncc([N+](=O)[O-])n1-c1ccnc(NS(=O)(=O)c2ccc(N)cc2)n1,64
2,Cc1cc2ncn(-c3ccnc(NS(=O)(=O)c4ccc(N)cc4)n3)c2cc1C,128
3,Nc1ccc(S(=O)(=O)Nc2nccc(-n3cnc4ccccc43)n2)cc1,512
4,CCc1nccn1-c1ccnc(NS(=O)(=O)c2ccc(N)cc2)n1,64
